Key:
[1] = Inhibitory activity for Group II Metabotropic glutamate receptor in rat forebrain membranes by using [3H]glutamate radioligand; assay type: cell membranes, Membrane
Method in brief: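 Displacement of [³H]glutamic acid binding in rat forebrain membranes, an assay described as selective for group II mGluRs. Each compound was tested as a mixture of four isomers (two racemic diastereomers). Some values are the average of two determinations and some of three.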

[2] = molecular target: T1, Metabotropic glutamate receptor 3 (Homo sapiens, UniProt Q14832); test: Ability to block 1S,3R-ACPD-induced inhibition of forskolin stimulated cyclic-AMP in non-neuronal cell line expressing human Metabotropic glutamate receptor 3; assay type: functional
[3] = molecular target: T2, Metabotropic glutamate receptor 2 (Homo sapiens, UniProt Q14416); test: Ability to block 1S,3R-ACPD-induced inhibition of forskolin stimulated cyclic-AMP in non-neuronal cell line expressing human Metabotropic glutamate receptor 2; assay type: functional
[4] = molecular target: T2, Metabotropic glutamate receptor 2; test: Compound was tested its ability to block 1S,3R-ACPD-induced inhibition of forskolin stimulated cyclic-AMP in non-neuronal cell line expressing human Metabotropic glutamate receptor 2; Agonist; assay type: functional
[5] = molecular target: T1, Metabotropic glutamate receptor 3; test: Compound was tested its ability to block 1S,3R-ACPD-induced inhibition of forskolin stimulated cyclic-AMP in non-neuronal cell line expressing human Metabotropic glutamate receptor 3; Agonist; assay type: functional

T1 sequence (Q14832 whole entry): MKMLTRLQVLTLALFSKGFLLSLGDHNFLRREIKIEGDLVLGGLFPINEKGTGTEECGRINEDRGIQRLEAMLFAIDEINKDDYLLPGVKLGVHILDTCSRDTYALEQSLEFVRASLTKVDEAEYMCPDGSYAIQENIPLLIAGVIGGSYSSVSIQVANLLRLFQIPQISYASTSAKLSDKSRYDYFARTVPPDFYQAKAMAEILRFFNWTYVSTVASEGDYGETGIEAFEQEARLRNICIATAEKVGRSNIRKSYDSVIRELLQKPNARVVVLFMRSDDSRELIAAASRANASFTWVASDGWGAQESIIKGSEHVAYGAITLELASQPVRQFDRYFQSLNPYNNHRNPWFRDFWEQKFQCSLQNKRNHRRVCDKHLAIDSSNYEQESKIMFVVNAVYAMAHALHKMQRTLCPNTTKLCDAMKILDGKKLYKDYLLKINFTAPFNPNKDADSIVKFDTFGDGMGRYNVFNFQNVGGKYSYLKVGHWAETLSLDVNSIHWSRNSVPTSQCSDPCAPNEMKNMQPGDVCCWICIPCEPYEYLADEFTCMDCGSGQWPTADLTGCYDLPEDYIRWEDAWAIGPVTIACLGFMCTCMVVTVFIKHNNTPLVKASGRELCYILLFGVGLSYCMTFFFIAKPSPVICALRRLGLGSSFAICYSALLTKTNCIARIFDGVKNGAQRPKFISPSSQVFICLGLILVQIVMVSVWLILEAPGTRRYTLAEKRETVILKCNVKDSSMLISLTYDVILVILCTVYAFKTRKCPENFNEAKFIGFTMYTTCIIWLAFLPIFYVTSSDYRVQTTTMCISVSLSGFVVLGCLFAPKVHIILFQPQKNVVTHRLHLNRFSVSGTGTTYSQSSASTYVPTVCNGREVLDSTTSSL
T2 sequence (Q14416 whole entry): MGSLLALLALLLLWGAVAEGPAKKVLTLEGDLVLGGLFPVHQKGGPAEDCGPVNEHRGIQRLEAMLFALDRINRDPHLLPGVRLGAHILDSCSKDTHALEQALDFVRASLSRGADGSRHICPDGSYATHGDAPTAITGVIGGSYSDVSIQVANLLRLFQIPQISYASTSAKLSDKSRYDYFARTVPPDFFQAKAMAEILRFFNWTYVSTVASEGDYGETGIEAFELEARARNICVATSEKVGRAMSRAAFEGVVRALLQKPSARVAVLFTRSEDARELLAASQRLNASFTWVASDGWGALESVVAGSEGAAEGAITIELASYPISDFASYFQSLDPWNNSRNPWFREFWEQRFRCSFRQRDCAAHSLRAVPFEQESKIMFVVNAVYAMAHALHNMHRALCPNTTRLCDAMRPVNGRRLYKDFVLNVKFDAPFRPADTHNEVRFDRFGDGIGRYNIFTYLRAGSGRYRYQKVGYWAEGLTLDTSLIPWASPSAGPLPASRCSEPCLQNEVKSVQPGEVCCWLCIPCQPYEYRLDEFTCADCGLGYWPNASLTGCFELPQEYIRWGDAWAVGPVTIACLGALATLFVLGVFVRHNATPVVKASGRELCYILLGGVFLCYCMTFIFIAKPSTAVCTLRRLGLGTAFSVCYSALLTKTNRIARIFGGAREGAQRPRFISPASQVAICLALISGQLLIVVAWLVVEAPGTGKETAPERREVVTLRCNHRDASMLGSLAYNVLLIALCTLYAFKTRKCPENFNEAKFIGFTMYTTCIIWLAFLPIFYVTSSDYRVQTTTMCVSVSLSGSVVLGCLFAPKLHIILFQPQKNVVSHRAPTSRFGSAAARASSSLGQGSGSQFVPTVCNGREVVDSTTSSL

| SMILES | IC50 [1] [µM] | IC50 [2] [µM] | IC50 [3] [µM] | IC50 [4] | IC50 [5] |
| --- | --- | --- | --- | --- | --- |
| N[C@@](CCC1C2CC3CC(C2)CC1C3)(C(=O)O)C1C[C@@H]1C(=O)O (some centres not stated) | 0.55 |  |  |  |  |
| N[C@@](CCC1CCCCC1)(C(=O)O)C1C[C@@H]1C(=O)O (some centres not stated) | 0.38 |  |  |  |  |
| NC(CCC12CC3CC(CC(C3)C1)C2)(C(=O)O)[C@H]1C[C@@H]1C(=O)O (some centres not stated) | 0.2 | 0.76 | 0.24 |  |  |
| NC(CCc1ccccc1)(C(=O)O)[C@H]1C[C@@H]1C(=O)O (some centres not stated) | 0.32 | 0.65 | 0.85 |  |  |
| N[C@@](CC(Cc1ccccc1)Cc1ccccc1)(C(=O)O)C1C[C@@H]1C(=O)O (some centres not stated) | > 10 |  |  |  |  |
| N[C@@](CC1c2ccccc2Sc2ccccc21)(C(=O)O)C1C[C@@H]1C(=O)O (some centres not stated) | 0.019 |  |  |  |  |
| N[C@@](CCc1ccc2ccccc2c1)(C(=O)O)C1C[C@@H]1C(=O)O (some centres not stated) | 2.8 |  |  |  |  |
| N[C@@](CC(c1ccccc1)c1ccccc1)(C(=O)O)[C@H]1C[C@@H]1C(=O)O | 0.24 | 0.28 | 4.36 |  |  |
| N[C@@](CC1CCCc2ccccc21)(C(=O)O)C1C[C@@H]1C(=O)O (some centres not stated) | 0.23 |  |  |  |  |
| NC(CCCCc1ccccc1)(C(=O)O)[C@H]1C[C@@H]1C(=O)O (some centres not stated) | 2.3 | 2.8 | 0.45 |  |  |
| N[C@@](CCC1CCNCC1)(C(=O)O)C1C[C@@H]1C(=O)O (some centres not stated) | > 10 |  |  |  |  |
| N[C@](C(=O)O)(C1Cc2ccccc2C1)C1C[C@@H]1C(=O)O (some centres not stated) | > 10 |  |  |  |  |
| N[C@@](CC1c2ccccc2Oc2ccccc21)(C(=O)O)[C@H]1C[C@@H]1C(=O)O | 0.01 |  |  |  |  |
| Cn1cc(CCC(N)(C(=O)O)[C@H]2C[C@@H]2C(=O)O)c2ccccc21 (some centres not stated) | 0.28 | 1.2 | 1.4 |  |  |
| N[C@@](CC1CCOc2ccccc21)(C(=O)O)C1C[C@@H]1C(=O)O (some centres not stated) | 0.63 |  |  |  |  |
| N[C@@](CCCC(c1ccccc1)c1ccccc1)(C(=O)O)C1C[C@@H]1C(=O)O (some centres not stated) | 7 |  |  |  |  |
| NC(CCCc1ccccc1)(C(=O)O)[C@H]1C[C@@H]1C(=O)O (some centres not stated) | 0.63 | 0.55 | 1 |  |  |
| NC(CCc1cccc2ccccc12)(C(=O)O)[C@H]1C[C@@H]1C(=O)O (some centres not stated) |  | 0.47 | 0.24 |  |  |
| N[C@@](CCC(c1ccccc1)c1ccccc1)(C(=O)O)C1C[C@@H]1C(=O)O (some centres not stated) | 7.1 | > 10 | > 10 |  |  |
| N[C@@](COc1ccccc1)(C(=O)O)C1C[C@@H]1C(=O)O (some centres not stated) | 11.2 |  |  |  |  |
| CCCCCCCC[C@](N)(C(=O)O)C1C[C@@H]1C(=O)O (some centres not stated) | 1.7 |  |  |  |  |

Other lines, results leading:

| IC50 [1] [µM] | IC50 [2] [µM] | IC50 [3] [µM] | IC50 [4] | IC50 [5] | SMILES |
| --- | --- | --- | --- | --- | --- |
| 2.1 |  |  |  |  | CCC[C@](N)(C(=O)O)C1C[C@@H]1C(=O)O (some centres not stated) |
| 1.8 |  |  |  |  | CCCCC[C@](N)(C(=O)O)C1C[C@@H]1C(=O)O (some centres not stated) |
| 0.23 | 1.4 | 1.1 |  |  | NC(CC1CCCCC1)(C(=O)O)[C@H]1C[C@@H]1C(=O)O (some centres not stated) |
| 0.2 |  |  |  |  | CC(C[C@](N)(C(=O)O)C1C[C@@H]1C(=O)O)c1ccccc1 (some centres not stated) |
| 29.5 | > 10 | > 10 |  |  | N[C@@](CC1CCC1)(C(=O)O)C1C[C@@H]1C(=O)O (some centres not stated) |
| 0.85 |  |  |  |  | CC(C)CCC[C@](N)(C(=O)O)C1C[C@@H]1C(=O)O (some centres not stated) |
| > 10 |  |  |  |  | CC(C)[C@](N)(C(=O)O)C1C[C@@H]1C(=O)O (some centres not stated) |
| 1.4 |  |  |  |  | N[C@@](CC1CCCC1)(C(=O)O)C1C[C@@H]1C(=O)O (some centres not stated) |
| 6.2 |  |  |  |  | C[C@](N)(C(=O)O)C1C[C@@H]1C(=O)O (some centres not stated) |
| 0.21 | 0.57 | 1 |  |  | NC(CCc1ccsc1)(C(=O)O)[C@H]1C[C@@H]1C(=O)O (some centres not stated) |
| 2.2 | 2.5 | 6.5 |  |  | CCC(N)(C(=O)O)[C@H]1C[C@@H]1C(=O)O (some centres not stated) |
| 1.4 |  |  |  |  | CCCC[C@](N)(C(=O)O)C1C[C@@H]1C(=O)O (some centres not stated) |
| 1.1 |  |  |  |  | CC(C)CC[C@](N)(C(=O)O)C1C[C@@H]1C(=O)O (some centres not stated) |
| 0.47 |  |  | Agonist | Agonist | N[C@@H](C(=O)O)C1C[C@@H]1C(=O)O (some centres not stated) |
| > 10 | > 10 | > 10 |  |  | N[C@@](Cc1ccccc1)(C(=O)O)C1C[C@@H]1C(=O)O (some centres not stated) |
| 0.7 | 1.8 | 1.6 |  |  | CC(C)C[C@](N)(C(=O)O)C1C[C@@H]1C(=O)O (some centres not stated) |
| 0.58 |  |  |  |  | N[C@@](CCc1cccs1)(C(=O)O)C1C[C@@H]1C(=O)O (some centres not stated) |

Source: ChEMBL document CHEMBL1131459, “2-Substituted (2SR)-2-amino-2-((1SR,2SR)-2-carboxycycloprop-1-yl)glycines as potent and selective antagonists of group II metabotropic glutamate receptors. 1. Effects of alkyl, arylalkyl, and diarylalkyl substitution” (J Med Chem, 1998)
